Experimental findings from ChEMBL document CHEMBL4196178, “Structure-Based Drug Design of Potent Pyrazole Derivatives against Rhinovirus Replication” (J Med Chem, 2018) are described below.

Data set [1] is described as follows: Cytotoxicity against human HeLa Rh cells assessed as reduction in cell viability after 3 days by MTS assay. The data set is classed as cell-based. In general terms: Tetrazolium assays rely on reduction of a dye to a coloured formazan, in cell work by metabolically active cells.
Data set [2] is described as follows: Selectivity index, ratio of CC50 for human HeLa Rh cells to EC50 for Rhinovirus B14 capsid infected in human HeLa Rh cells. It counts as toxicity, cell-based. Particulars: read-out: Ratio CC50/EC50. In a few lines:
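SI = CC₅₀/EC₅₀ for RV-B14 in HeLa Rh cells, both from the same 3-day 35 °C MTS CPE assay. CC₅₀ was obtained by light-microscope scoring of compound-treated uninfected cells, and EC₅₀ from MTS dose-response. Both values were derived by logarithmic interpolation and reported as median ± median absolute deviation.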

Some results are limits rather than exact numbers.

For orientation: CC50 means the concentration giving 50% cytotoxicity. Turning to `Cc1noc(C)c1-c1ccc(CC(O)c2ccc(-n3cccn3)cc2)c([N+](=O)[O-])c1` (racemic), in data set [1], the half-maximal cytotoxic concentration (CC50) at 72 h turned out to be 14 µM.

For `Cn1nc(C(F)(F)F)cc1-c1ccc(CC(O)c2ccc(-n3cccn3)cc2)c([N+](=O)[O-])c1` (racemic), the 50% cytotoxic concentration (CC50) at 72 h in data set [1] stood at 14 µM. Besides, the selectivity ratio in data set [2] was 29.

As for `Cn1cc(-c2ccc(C[C@@H](O)c3ccc(-n4cccn4)cc3)c([N+](=O)[O-])c2)cn1`, in data set [1], the cytotoxic concentration (CC50) at 72 h was above 342 µM. The selectivity ratio in data set [2] was above 136.

Regarding `O=[N+]([O-])c1cc(Br)ccc1CC(O)c1ccc(-n2cncn2)cc1` (racemic), the half-maximal cytotoxic concentration (CC50) at 72 h in data set [1] was determined as 39 µM. In data set [2], the selectivity ratio was determined as 156.

Turning to `COC(=O)c1ccc(CC(O)c2ccc(-c3ccncc3)cc2)c([N+](=O)[O-])c1` (racemic), the CC50 at 72 h in data set [1] was above 264 µM. The selectivity ratio in data set [2] was above 41.

As for `O=[N+]([O-])c1cc(-c2cncs2)ccc1CC(O)c1ccc(-n2cncn2)cc1` (racemic), the CC50 at 72 h in data set [1] was 44 µM. Further, the selectivity ratio in data set [2] came to 110.

As for `O=[N+]([O-])c1cc(-c2cccs2)ccc1CC(O)c1ccc(-c2ccncc2)cc1` (racemic), the CC50 at 72 h in data set [1] was above 248 µM. Besides, in data set [2], the selectivity ratio is above 191.

As for `Cn1cc(-c2ccc(C[C@@H](O)c3ccc(-n4cncn4)cc3)c([N+](=O)[O-])c2)cn1`, the CC50 at 72 h in data set [1] is above 342 µM.

On to `Cn1nc(C(F)(F)F)cc1-c1ccc(CC(O)c2ccc(-c3ccncc3)cc2)c([N+](=O)[O-])c1` (racemic), for which, in data set [1], the CC50 at 72 h was above 100 µM. Also, in data set [2], the selectivity ratio was above 100.

With `O=[N+]([O-])c1cc(F)ccc1CC(O)c1ccc(-n2cccn2)cc1` (racemic), in data set [1], the CC50 at 72 h is above 100 µM. The selectivity ratio in data set [2] was above 12.
